For 16 compounds, EC50 results are on record in ChEMBL document CHEMBL1155709, “Eleven novel diarylheptanoids and two unusual diarylheptanoid derivatives from the seeds of Alpinia blepharocalyx” (2001).

Experiment [1] can be described thus: Cytotoxicity against mouse 26-L5 cells by MTT assay. It is filed as functional. The conditions noted are these: read-out: ED50 (the source's name). A digest of the protocol: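 Murine colon 26-L5 carcinoma cells grown in RPMI-1640 with 10% fetal calf serum, 0.1% NaHCO3 and 2 mM glutamine. MTT assay compared viability in the presence and absence of agents, giving ED50 values. Positive controls were 5-fluorouracil and curcumin.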
A general note: Tetrazolium assays rely on reduction of a dye to a coloured formazan, in cell work by metabolically active cells.

The subject of a further experiment is HT-1080. In words: Cytotoxicity against human HT1080 cells by MTT assay. It is filed as functional. To be noted: read-out: ED50 (the source's name). The procedure, abridged:
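Human HT-1080 fibrosarcoma cells kept in Eagle's minimum essential medium with 10% fetal calf serum, 0.1% NaHCO3 and 2 mM glutamine. Viability with and without test agents was read by standard MTT assay, and ED50 was reported. 5-Fluorouracil and curcumin served as positive controls.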

As for `COc1cc2c(c3c1C(=O)CC(c1ccc(O)cc1)O3)[C@H](C[C@@H](O)CCc1ccc(O)cc1)C[C@H](c1ccc(O)cc1)O2` (mixture of isomers), the EC50 was 42.1 µM in experiment [1] (Mus musculus) and 10.1 µM in the experiment on HT-1080 (Homo sapiens, HT-1080).

Turning to `COc1cc2c(c3c1C(=O)CC(c1ccc(O)cc1)O3)[C@@H]1C[C@H](CCc3ccc(O)cc3)O[C@H](c3ccc(O)cc3)[C@H]1[C@H](c1ccc(O)cc1)O2` (mixture of isomers) [CALYXIN J], the EC50 in experiment [1] turned out to be 13.7 µM; with HT-1080 it was 0.32 µM.

For the compound `COc1cc(O)c([C@@H]2C[C@H](CCc3ccc(O)cc3)O[C@H](c3ccc(O)cc3)C2)c2c1C(=O)CC(c1ccc(O)cc1)O2` (stereo in doubt; 3) [CALYXIN K], the EC50 in experiment [1] was 7.73 µM; with HT-1080 (Homo sapiens, HT-1080), 5.09 µM.

On to `COc1cc(O)c([C@@H]2C[C@H](CCc3ccc(O)cc3)O[C@H](c3ccc(O)cc3)C2)c2c1C(=O)CC(c1ccc(O)cc1)O2` (stereo in doubt; 4) [CALYXIN K], for which the EC50 in experiment [1] was 33 µM; in the experiment with HT-1080 it was 4.75 µM.

In the case of `COc1cc2c(c3c1C(=O)CC(c1ccc(O)cc1)O3)[C@@H]1C[C@H](CCc3ccc(O)cc3)O[C@H](c3ccc(O)cc3)[C@H]1[C@H](c1ccc(O)cc1)O2` (stereo in doubt; 7) [CALYXIN J], the EC50 in experiment [1] (Mus musculus) was 23.2 µM; with HT-1080 it was 8.19 µM.

Regarding `COc1cc2c(c3c1C(=O)CC(c1ccc(O)cc1)O3)[C@@H]1C[C@H](CCc3ccc(O)cc3)O[C@@H]1O2` (stereo in doubt; 12) [NEOCALYXIN A], the EC50 in experiment [1] (Mus musculus) was more than 100 µM; in the experiment with HT-1080 (Homo sapiens, HT-1080), 10.7 µM.

Turning to `COc1cc2c(c3c1C(=O)CC(c1ccc(O)cc1)O3)[C@@H]1C[C@H](CCc3ccc(O)cc3)O[C@@H]1O2` (stereo in doubt; 13) [NEOCALYXIN A], the EC50 in experiment [1] worked out at 78 µM; in the experiment on HT-1080 it was 20.2 µM.

Take `COc1cc(O)c([C@@H]2C[C@H](CCc3ccc(O)cc3)O[C@H](c3ccc(O)cc3)C2)c(O)c1C(=O)/C=C/c1ccc(O)cc1` [CALYXIN B]: the EC50 in experiment [1] (Mus musculus) worked out at 10.4 µM; in the experiment with HT-1080 (Homo sapiens, HT-1080), 10.4 µM.

In the case of `COc1cc(O)c(C(/C=C/c2ccc(O)cc2)C[C@@H](O)CCc2ccc(O)cc2)c2c1C(=O)CC(c1ccc(O)cc1)O2` (some centres not stated) [CALYXIN E], the EC50 is 98.1 µM in experiment [1] (Mus musculus) and 21.7 µM in the experiment with HT-1080 (Homo sapiens, HT-1080).

Turning to `COc1cc(O)c([C@@H]2C[C@H](CCc3ccc(O)cc3)O[C@@H](c3ccc(O)cc3)C2)c2c1C(=O)CC(c1ccc(O)cc1)O2` (some centres not stated) [CALYXIN G], the EC50 came to 42.2 µM in experiment [1] (Mus musculus) and 25.9 µM with HT-1080 (Homo sapiens, HT-1080).

Take `COc1cc(O)c2c(c1C(=O)/C=C/c1ccc(O)cc1)O[C@@H](c1ccc(O)cc1)[C@@H]1[C@@H](c3ccc(O)cc3)O[C@@H](CCc3ccc(O)cc3)C[C@@H]21` [CALYXIN I]: the EC50 in experiment [1] (Mus musculus) was 8.39 µM; with HT-1080 (Homo sapiens, HT-1080), 9.08 µM.

`COc1cc(O)c2c(c1C(=O)/C=C/c1ccc(O)cc1)O[C@@H](c1ccc(O)cc1)C[C@H]2C[C@@H](O)CCc1ccc(O)cc1` [CALYXIN L]: the EC50 in experiment [1] (Mus musculus) amounted to 28.2 µM; in the experiment with HT-1080 (Homo sapiens, HT-1080), 44.3 µM.

Turning to `COc1cc(/C=C/C(=O)CC(=O)/C=C/c2ccc(O)c(OC)c2)ccc1O` [CURCUMIN], the EC50 in experiment [1] (Mus musculus) worked out at 23.2 µM; in the experiment on HT-1080 (Homo sapiens, HT-1080) it was 23.4 µM.

Take `COc1cc(O)c([C@@H]2C[C@H](CCc3ccc(O)cc3)O[C@@H](c3ccc(O)cc3)C2)c(O)c1C(=O)/C=C/c1ccc(O)cc1` [EPICALYXIN F]: the EC50 in experiment [1] (Mus musculus) came to 0.89 µM; in the experiment with HT-1080 (Homo sapiens, HT-1080), 1.71 µM.

Turning to `COc1cc(O)c2c(c1C(=O)/C=C/c1ccc(O)cc1)O[C@H](c1ccc(O)cc1)[C@@H]1[C@@H](c3ccc(O)cc3)O[C@@H](CCc3ccc(O)cc3)C[C@@H]21` [EPICALYXIN I], the EC50 is 12.1 µM in experiment [1] (Mus musculus) and 5.88 µM in the experiment on HT-1080 (Homo sapiens, HT-1080).

Turning to `O=c1[nH]cc(F)c(=O)[nH]1` [FLUOROURACIL], the EC50 turned out to be 0.53 µM in experiment [1] (Mus musculus) and 8 µM in the experiment on HT-1080 (Homo sapiens, HT-1080).
